ChEMBL document CHEMBL1133762, “Aureobasidins: structure-activity relationships for the inhibition of the human MDR1 P-glycoprotein ABC-transporter” (J Med Chem, 2000)
Values after ≈ are worked out from the molar mass of the structure shown.

Experiments:
[1] = molecular target: T1, ATP-dependent translocase ABCB1 (Homo sapiens, UniProt P08183)
[2] = Antifungal activity was determined by its potency compared with that of AbA. Value is determined as ratio of AbA to the analogue.; type: functional
Summary of the method: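 Agar dilution MIC against S. cerevisiae ATCC 9763 on Sabouraud–dextrose agar plates containing graded compound concentrations. A loopful of about 5 × 10⁷ cells/mL suspension was streaked on the surface, and plates were incubated at 30 °C for 3 days. MIC was the lowest concentration with no detectable growth. The value is the AbA/analogue activity ratio.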

[3] = molecular target: T1, ATP-dependent translocase ABCB1; assay: Direct comparison of the antifungal activities with the relative Pgp-inhibitory potencies, calculated by comparing ug/mL IC50(or IC20).; type: functional
[4] = molecular target: T1, ATP-dependent translocase ABCB1; assay: (§1) Human MDR1 Pgp inhibitory activity by using standard calcein-AM efflux method with the human leukemia CEM cells.; type: cell-based, CCRF-CEM
[5] = molecular target: P-glycoprotein (ABCB1, MDR1) (Homo sapiens, UniProt P08183); assay: as §1; type: cell-based, CCRF-CEM; conditions: probe calcein-AM
[6] = tested on: Saccharomyces cerevisiae; assay: Relative antifungal activity (against Saccharomyces cerevisiae) compared to AbA
[7] = tested on: Saccharomyces cerevisiae; assay: Minimum growth-inhibitory concentration against Saccharomyces cerevisiae ATCC 9763 by agar dilution method by the suspension of a fungi containing ~5 x 10e (7) cells/mL.; type: functional
Summary of the method: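 Agar dilution on Sabouraud–dextrose agar plates with graded compound concentrations. A loopful of yeast suspension (about 5 × 10⁷ cells/mL) was streaked on the surface. Plates were incubated at 30 °C for 3 days. MIC is the lowest concentration with no detectable growth.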

T1 sequence (P08183 whole entry): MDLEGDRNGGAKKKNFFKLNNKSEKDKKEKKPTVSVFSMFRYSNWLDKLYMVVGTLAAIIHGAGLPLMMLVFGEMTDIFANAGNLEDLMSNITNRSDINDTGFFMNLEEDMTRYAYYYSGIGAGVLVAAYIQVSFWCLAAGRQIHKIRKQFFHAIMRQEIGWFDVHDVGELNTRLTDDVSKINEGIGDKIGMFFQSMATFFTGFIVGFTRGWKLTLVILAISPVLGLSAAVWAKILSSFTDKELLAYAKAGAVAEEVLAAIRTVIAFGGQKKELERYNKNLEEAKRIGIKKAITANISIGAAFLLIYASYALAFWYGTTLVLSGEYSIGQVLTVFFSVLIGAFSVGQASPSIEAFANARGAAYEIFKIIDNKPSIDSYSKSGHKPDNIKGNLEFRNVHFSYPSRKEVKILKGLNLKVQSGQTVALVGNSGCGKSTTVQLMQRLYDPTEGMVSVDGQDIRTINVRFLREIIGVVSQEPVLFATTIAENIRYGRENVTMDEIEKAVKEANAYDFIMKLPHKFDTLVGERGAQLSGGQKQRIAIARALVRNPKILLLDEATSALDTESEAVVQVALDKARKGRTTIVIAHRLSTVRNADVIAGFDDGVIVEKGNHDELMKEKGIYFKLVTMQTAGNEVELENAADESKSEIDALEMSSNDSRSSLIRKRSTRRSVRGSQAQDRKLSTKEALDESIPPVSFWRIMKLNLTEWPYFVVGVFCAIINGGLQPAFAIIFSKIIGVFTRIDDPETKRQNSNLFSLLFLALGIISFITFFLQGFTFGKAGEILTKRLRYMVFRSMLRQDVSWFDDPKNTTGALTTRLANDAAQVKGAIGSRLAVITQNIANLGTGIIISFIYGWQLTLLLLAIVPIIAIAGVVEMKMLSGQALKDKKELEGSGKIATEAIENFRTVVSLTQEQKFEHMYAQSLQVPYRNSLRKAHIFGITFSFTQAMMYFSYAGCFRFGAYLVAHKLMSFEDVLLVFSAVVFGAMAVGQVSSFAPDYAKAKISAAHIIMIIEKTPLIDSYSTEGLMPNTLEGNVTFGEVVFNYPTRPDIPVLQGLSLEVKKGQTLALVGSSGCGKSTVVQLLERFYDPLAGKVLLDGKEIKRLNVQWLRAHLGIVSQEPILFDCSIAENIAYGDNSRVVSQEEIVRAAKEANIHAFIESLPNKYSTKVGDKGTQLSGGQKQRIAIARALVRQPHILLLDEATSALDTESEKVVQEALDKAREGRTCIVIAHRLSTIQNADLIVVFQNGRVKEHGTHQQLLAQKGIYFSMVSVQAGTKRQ
Sequence of P-glycoprotein (ABCB1, MDR1) (P08183 whole entry): as above

## CC[C@@H](C)[C@@H]1NC(=O)[C@@H]2CCCN2C(=O)[C@H](Cc2ccccc2)N(C)C(=O)[C@H](Cc2ccccc2)NC(=O)[C@H](C(C)C)N(C)C(=O)[C@@H]([C@H](C)CC)OC(=O)[C@H](C(C)(C)O)N(C)C(=O)[C@H](CC(C)C)NC(=O)[C@H](C(C)C)N(C)C1=O [AUREOBASIDIN A]
[1]
  IC50: 2270 nM

## CC[C@@H](C)[C@@H]1NC(=O)[C@@H]2CCCN2C(=O)[C@H](Cc2ccccc2)N(C)C(=O)[C@H](Cc2ccccc2)NC(=O)[C@H](C(C)C)N(C)C(=O)[C@@H]([C@@H](C)CC)OC(=O)CN(C)C(=O)[C@H](CC(C)C)NC(=O)[C@H](C(C)C)N(C)C1=O
[2]
  AbA/analogue ratio: <0.016

## CC[C@H](C)[C@@H]1NC(=O)[C@@H]2CCCN2C(=O)[C@@H](C)N(C)C(=O)[C@H](Cc2ccc(OCC3CCCCC3)cc2)NC(=O)[C@H](C(C)C)N(C)C(=O)[C@@H]([C@@H](C)CC)OC(=O)[C@H](C(C)(C)O)N(C)C(=O)[C@H](CC(C)C)NC(=O)[C@H](C(C)C)N(C)C1=O
[3]
  Pgp AbA/analogue ratio: 1
[4]
  IC50: 2110 nM
[5]
  IC20: 640 nM
[6]
  antifungal AbA/analogue ratio: 0.25
[7]
  MIC: 1.6 µg/mL (≈ 1.41 µM)
